ChEMBL document CHEMBL1138529, “Efficacy, pharmacokinetics, and metabolism of tetrahydroquinoline inhibitors of Plasmodium falciparum protein farnesyltransferase” (Antimicrob Agents Chemother, 2007)
Activity calls are given as the source filed them.

What was measured:
[1] = biological target: Adenosine receptor A1 (Homo sapiens) (UniProt P30542); test: Inhibition of adenosine A1 receptor at 10 uM
In short: (§1)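 Radioligand displacement screen by a contractor across 50 receptors, ion channels and transporters, test compound at 10 μM; decrease in specific ligand binding expressed as percentage, with >50% decrease taken as significant.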

[2] = biological target: C-X-C chemokine receptor type 2 (Homo sapiens) (UniProt P25025); test: Inhibition of CXCR2 receptor at 10 uM; in short: as §1
[3] = Metabolic stability in mouse liver microsomes; type: ADME, Microsome
In short: (§2)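 Pooled female liver microsomes at 0.5 mg/ml in 0.1 M potassium phosphate pH 7.4, 3 mM MgCl2, 1 mM EDTA, with NADPH regenerating system (1 mM NADP+, 5 mM glucose-6-phosphate, 1 U/ml G6PDH). Preincubated 10 min at 37°C, then compound added to 1 μM final. Time points quenched with 3 volumes acetonitrile plus internal standard; parent quantified by LC/MS; half-life reported.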

[4] = AUC in BALB/c mouse at 50 mg/kg, po; type: ADME, organism-based; design: dose 50 mg/kg, route oral; conditions: plasma
In short: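 Three female BALB/c mice (lines for mice, 8–10 weeks) or three female Sprague-Dawley rats (10–12 weeks) per group; 50 mg/kg oral gavage in 3% EtOH-7% Tween 80-90% normal saline. Plasma sampled at set times (tail bleed in mice, saphenous vein in rats), extracted with acetonitrile plus internal standard, quantified by LC/MS; AUC as mean of three animals.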

[5] = system: Rattus norvegicus; test: Toxicity in Plasmodium berghei NK65 infected Sprague-Dawley rat assessed as effect on blood counts at 50 mg/kg, perorally administered every 8 hrs for 3 days; type: organism-based; design: dose 50 mg/kg, route oral; conditions: in vivo, po
In short: (§3)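 Female Sprague-Dawley rats, 10-12 weeks, n = 3 per schedule. Dosed 50 mg/kg by oral gavage every 8 h or every 12 h for 72 h. At the end of dosing, blood was sent to a clinical laboratory for complete blood counts, white cell differentials, electrolytes, glucose, renal function, liver enzymes and cholesterol.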

[6] = biological target: Cholecystokinin receptor type A (Homo sapiens) (UniProt P32238); test: Inhibition of CCK1 receptor at 10 uM; in short: as §1
Cholecystokinin receptor type A (Homo sapiens), sequence (P32238 whole entry): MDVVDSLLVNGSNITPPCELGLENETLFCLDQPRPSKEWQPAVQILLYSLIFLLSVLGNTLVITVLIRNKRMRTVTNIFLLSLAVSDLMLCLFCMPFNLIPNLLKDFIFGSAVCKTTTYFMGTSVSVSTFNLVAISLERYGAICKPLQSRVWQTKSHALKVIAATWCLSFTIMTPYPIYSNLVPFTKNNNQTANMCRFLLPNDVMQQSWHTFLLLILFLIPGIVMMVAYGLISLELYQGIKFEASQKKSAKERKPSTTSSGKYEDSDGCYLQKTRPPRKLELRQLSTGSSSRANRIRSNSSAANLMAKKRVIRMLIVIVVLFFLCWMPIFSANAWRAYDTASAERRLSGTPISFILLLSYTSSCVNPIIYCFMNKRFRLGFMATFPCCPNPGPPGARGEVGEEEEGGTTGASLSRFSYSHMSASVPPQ

[7] = biological target: D(1A) dopamine receptor (Homo sapiens) (UniProt P21728); test: Inhibition of dopamine D1 receptor at 10 uM
D(1A) dopamine receptor (Homo sapiens), sequence (P21728 whole entry): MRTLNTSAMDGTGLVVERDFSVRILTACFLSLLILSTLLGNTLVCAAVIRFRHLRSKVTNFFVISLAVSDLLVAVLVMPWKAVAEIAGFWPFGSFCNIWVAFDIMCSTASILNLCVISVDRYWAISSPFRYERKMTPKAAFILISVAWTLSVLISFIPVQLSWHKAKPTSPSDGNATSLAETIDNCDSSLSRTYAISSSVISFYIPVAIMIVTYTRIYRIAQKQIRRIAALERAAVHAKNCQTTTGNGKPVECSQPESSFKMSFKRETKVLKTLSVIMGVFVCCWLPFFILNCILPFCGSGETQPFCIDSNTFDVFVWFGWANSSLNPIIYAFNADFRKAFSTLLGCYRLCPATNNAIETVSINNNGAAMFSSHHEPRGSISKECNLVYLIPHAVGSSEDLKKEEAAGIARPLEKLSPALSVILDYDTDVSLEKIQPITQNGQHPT
In short: (§4)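 Radioligand displacement at a contract lab across a panel of 50 receptors, ion channels and transporters, single test concentration 10 μM; loss of specific ligand binding reported as percent, with >50% decrease counted as significant.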

[8] = biological target: Muscarinic acetylcholine receptor M3 (Homo sapiens) (UniProt P20309); test: Inhibition of muscarinic M3 receptor at 10 uM; in short: as §4
Muscarinic acetylcholine receptor M3 (Homo sapiens), sequence (P20309 whole entry, looked up): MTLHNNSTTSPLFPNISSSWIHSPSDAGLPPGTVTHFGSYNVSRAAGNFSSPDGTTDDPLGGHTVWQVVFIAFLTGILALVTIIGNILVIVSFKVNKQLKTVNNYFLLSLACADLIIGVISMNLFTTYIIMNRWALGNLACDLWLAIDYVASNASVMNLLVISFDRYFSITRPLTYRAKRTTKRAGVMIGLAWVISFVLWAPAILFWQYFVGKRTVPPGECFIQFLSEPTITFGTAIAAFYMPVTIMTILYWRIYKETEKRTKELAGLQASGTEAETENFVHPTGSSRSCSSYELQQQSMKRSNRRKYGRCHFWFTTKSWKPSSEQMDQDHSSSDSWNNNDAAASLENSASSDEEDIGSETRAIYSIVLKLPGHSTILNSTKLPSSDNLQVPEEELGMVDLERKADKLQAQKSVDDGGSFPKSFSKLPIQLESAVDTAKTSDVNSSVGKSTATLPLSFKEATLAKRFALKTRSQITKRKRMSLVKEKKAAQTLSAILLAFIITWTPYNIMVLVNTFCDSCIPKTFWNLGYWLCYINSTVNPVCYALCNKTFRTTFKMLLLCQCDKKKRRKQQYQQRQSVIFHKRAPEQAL

[9] = biological target: Neuropeptide Y receptor type 2 (Homo sapiens) (UniProt P49146); test: Inhibition of neuropeptide Y2 receptor at 10 uM; in short: as §4
Neuropeptide Y receptor type 2 (Homo sapiens), sequence (P49146 whole entry): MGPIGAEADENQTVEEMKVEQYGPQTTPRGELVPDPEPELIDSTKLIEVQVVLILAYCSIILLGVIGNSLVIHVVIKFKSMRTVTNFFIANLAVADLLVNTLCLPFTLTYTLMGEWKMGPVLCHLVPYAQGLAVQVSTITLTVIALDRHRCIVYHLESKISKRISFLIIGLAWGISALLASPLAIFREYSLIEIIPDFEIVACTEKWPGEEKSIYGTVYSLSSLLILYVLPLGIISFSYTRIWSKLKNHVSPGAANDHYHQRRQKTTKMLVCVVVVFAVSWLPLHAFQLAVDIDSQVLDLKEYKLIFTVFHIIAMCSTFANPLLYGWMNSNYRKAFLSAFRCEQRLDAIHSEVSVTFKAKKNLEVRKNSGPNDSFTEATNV

[10] = biological target: Nociceptin receptor (Homo sapiens) (UniProt P41146); test: Inhibition of ORL1 receptor at 10 uM; in short: as §1
[11] = system: Rattus norvegicus; test: Toxicity in Plasmodium berghei NK65 infected Sprague-Dawley rat assessed as effect on renal function at 50 mg/kg, perorally administered every 8 hrs for 3 days; type: organism-based; design: dose 50 mg/kg, route oral; conditions: in vivo, po; in short: as §3
[12] = Inhibition of Potassium channel at 10 uM
In short: (§5)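 Radioligand displacement screen at a 10 μM test concentration, run by a contract lab across a panel of 50 receptors, pharmacologically active ion channels and transporters. The read-out is the decrease in specific radiolabeled ligand binding, expressed as a percentage. A decrease above 50% was considered significant.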

[13] = biological target: 5-hydroxytryptamine receptor 6 (Homo sapiens) (UniProt P50406); test: Inhibition of 5HT6 receptor at 10 uM; in short: as §1
[14] = Inhibition of […] GABA-gated chloride channel at 10 uM; in short: as §5
[15] = system: Plasmodium berghei; test: Antiplasmodial activity as reduced parasitaemia against Plasmodium berghei NK65 infected Sprague-Dawley rat at 50 mg/kg every 12 hrs peroral dose for 3 days
[16] = biological target: Mu-type opioid receptor (Homo sapiens) (UniProt P35372); test: Inhibition of mu opioid receptor at 10 uM; in short: as §4
[17] = system: Plasmodium falciparum; test: Antiplasmodial activity against chloroquine-sensitive Plasmodium falciparum 3D7 by [3H]hypoxanthine uptake; type: functional; conditions: read-out: ED50 (the source's name)
In short: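 Asynchronous cultures at 0.5% parasitemia and 0.5% hematocrit in RPMI 1640 with 20% heat-inactivated human A+ plasma, exposed to serially diluted inhibitor (top final 5 μM, from DMSO stock) under 5% CO2/5% O2/90% N2 at 37°C for 48 h. [3H]hypoxanthine was then added for 24 h and harvested counts were background-subtracted against DMSO-only controls. ED50 came from linear regression, as the mean of duplicates.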

[18] = Inhibition of SKCa channel at 10 uM; in short: as §5
[19] = system: Rattus norvegicus; test: Toxicity in Plasmodium berghei NK65 infected Sprague-Dawley rat assessed as effect on white blood cell differentials at 50 mg/kg, perorally administered every 8 hrs for 3 days; type: organism-based; design: dose 50 mg/kg, route oral; conditions: in vivo, po; in short: as §3
[20] = biological target: Substance-K receptor (Homo sapiens) (UniProt P21452); test: Inhibition of NK2 receptor at 10 uM; in short: as §1
[21] = Oral bioavailability in Sprague-Dawley rat; type: ADME, organism-based; conditions: in vivo
In short: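 Female Sprague-Dawley rats, 10-12 weeks, three per group. Oral gavage at 50 mg/kg and jugular-catheter i.v. dose at 2 mg/kg, both in 3% EtOH-7% Tween 80-90% saline. Plasma taken over time, acetonitrile extraction with internal standard, LC/MS. Bioavailability computed as oral AUC/i.v. AUC.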

[22] = system: Rattus norvegicus; test: Toxicity in Plasmodium berghei NK65 infected Sprague-Dawley rat assessed as effect on liver enzyme levels at 50 mg/kg, perorally administered every 8 hrs for 3 days; type: organism-based; design: dose 50 mg/kg, route oral; conditions: in vivo, po; in short: as §3
[23] = biological target: Sodium-dependent noradrenaline transporter (Homo sapiens) (UniProt P23975); test: Inhibition of NET at 10 uM; in short: as §1
Sodium-dependent noradrenaline transporter (Homo sapiens), sequence (P23975 whole entry): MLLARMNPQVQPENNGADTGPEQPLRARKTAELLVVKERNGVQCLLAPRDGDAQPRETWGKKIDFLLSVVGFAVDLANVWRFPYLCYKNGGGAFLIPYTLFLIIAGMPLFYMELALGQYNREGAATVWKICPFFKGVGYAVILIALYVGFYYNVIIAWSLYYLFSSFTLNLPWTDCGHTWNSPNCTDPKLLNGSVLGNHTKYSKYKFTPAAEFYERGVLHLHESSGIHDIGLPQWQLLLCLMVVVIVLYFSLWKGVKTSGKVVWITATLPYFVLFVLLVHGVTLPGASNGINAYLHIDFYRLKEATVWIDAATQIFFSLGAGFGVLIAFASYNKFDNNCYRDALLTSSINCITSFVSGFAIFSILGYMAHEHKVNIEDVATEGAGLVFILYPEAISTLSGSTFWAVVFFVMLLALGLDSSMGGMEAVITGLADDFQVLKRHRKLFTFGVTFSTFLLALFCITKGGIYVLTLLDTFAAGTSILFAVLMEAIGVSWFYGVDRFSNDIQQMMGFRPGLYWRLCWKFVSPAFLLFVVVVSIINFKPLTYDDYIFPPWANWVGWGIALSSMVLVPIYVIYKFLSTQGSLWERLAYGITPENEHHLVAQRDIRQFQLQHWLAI

[24] = biological target: Vasoactive intestinal polypeptide receptor 1 (Homo sapiens) (UniProt P32241); test: Inhibition of VIP1 receptor at 10 uM; in short: as §1
Vasoactive intestinal polypeptide receptor 1 (Homo sapiens), sequence (P32241 whole entry): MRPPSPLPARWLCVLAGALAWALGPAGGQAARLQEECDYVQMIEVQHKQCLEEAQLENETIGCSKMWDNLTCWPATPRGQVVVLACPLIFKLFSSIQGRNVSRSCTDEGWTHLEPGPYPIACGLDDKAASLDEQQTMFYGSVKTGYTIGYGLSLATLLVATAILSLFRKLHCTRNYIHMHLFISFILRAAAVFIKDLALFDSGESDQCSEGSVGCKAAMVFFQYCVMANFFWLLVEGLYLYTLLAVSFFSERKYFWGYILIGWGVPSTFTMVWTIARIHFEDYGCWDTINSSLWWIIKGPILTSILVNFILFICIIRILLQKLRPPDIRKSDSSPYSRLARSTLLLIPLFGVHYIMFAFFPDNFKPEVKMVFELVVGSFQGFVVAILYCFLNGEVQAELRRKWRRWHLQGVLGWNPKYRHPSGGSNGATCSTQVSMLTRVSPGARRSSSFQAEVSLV

[25] = Inhibition of Sodium channel site 2 at 10 uM; in short: as §5
[26] = Metabolic stability in rat liver microsomes; type: ADME, Microsome; in short: as §2
[27] = Inhibition of Plasmodium falciparum protein farnesyltransferase by SPA method
[28] = biological target: Neuropeptide Y receptor type 1 (Homo sapiens) (UniProt P25929); test: Inhibition of neuropeptide Y1 receptor at 10 uM; in short: as §4
Neuropeptide Y receptor type 1 (Homo sapiens), sequence (P25929 whole entry): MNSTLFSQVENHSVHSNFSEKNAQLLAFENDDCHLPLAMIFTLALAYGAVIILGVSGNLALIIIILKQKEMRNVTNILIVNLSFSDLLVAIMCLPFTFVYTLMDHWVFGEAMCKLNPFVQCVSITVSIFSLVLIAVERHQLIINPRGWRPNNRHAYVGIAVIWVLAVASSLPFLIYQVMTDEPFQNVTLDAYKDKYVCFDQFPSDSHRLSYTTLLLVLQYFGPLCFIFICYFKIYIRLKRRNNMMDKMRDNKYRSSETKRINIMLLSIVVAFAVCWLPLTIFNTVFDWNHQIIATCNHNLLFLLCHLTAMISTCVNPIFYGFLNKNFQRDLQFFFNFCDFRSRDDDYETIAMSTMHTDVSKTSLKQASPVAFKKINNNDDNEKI

[29] = biological target: Adenosine receptor A3 (Homo sapiens) (UniProt P0DMS8); test: Inhibition of adenosine A3 receptor at 10 uM; in short: as §1
Adenosine receptor A3 (Homo sapiens), sequence (P0DMS8 whole entry): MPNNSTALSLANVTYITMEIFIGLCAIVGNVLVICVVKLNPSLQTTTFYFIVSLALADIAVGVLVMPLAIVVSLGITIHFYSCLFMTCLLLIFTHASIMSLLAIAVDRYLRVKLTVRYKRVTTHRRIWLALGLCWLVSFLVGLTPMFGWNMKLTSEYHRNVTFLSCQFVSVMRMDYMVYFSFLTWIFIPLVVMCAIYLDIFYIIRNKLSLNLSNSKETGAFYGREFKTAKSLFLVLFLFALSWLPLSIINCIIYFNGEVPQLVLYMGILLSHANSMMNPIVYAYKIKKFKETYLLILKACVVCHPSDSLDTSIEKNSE

[30] = biological target: Sodium-dependent dopamine transporter (Homo sapiens) (UniProt Q01959); test: Inhibition of DAT at 10 uM; in short: as §1
Sodium-dependent dopamine transporter (Homo sapiens), sequence (Q01959 whole entry): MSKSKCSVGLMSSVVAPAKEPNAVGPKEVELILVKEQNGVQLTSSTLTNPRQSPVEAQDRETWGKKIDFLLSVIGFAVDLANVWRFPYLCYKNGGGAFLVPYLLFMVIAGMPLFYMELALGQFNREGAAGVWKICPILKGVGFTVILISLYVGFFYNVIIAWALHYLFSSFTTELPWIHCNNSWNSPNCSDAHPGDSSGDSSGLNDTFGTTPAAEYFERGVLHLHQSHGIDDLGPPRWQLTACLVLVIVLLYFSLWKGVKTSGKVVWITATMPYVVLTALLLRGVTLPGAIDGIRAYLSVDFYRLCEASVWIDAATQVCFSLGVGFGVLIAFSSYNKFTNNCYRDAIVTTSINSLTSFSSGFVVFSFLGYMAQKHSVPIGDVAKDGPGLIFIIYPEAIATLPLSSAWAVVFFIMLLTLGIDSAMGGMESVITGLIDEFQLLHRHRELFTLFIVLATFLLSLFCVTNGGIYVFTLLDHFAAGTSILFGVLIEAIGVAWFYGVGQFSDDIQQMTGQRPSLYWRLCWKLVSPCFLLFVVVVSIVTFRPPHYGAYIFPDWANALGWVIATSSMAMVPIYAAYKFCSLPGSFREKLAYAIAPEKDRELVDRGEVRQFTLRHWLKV

[31] = biological target: Kappa-type opioid receptor (Homo sapiens) (UniProt P41145); test: Inhibition of kappa opioid receptor at 10 uM; in short: as §4
Kappa-type opioid receptor (Homo sapiens), sequence (P41145 whole entry): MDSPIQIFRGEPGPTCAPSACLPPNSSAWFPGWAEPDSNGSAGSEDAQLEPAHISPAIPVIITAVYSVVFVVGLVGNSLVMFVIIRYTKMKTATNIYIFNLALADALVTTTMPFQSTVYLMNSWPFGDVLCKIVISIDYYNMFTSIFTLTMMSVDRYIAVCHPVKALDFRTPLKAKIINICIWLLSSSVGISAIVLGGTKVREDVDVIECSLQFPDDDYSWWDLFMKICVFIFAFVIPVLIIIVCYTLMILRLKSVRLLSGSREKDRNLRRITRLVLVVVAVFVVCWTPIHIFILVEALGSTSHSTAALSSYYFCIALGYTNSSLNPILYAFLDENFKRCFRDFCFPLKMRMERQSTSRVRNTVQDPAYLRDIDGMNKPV

[32] = system: Rattus norvegicus; test: Toxicity in Plasmodium berghei NK65 infected Sprague-Dawley rat assessed as effect on glucose levels at 50 mg/kg, perorally administered every 8 hrs for 3 days; type: organism-based; design: dose 50 mg/kg, route oral; conditions: in vivo, po; in short: as §3
[33] = system: Rattus norvegicus; test: Toxicity in Plasmodium berghei NK65 infected Sprague-Dawley rat assessed as effect on electrolyte levels at 50 mg/kg, perorally administered every 12 hrs for 3 days; type: organism-based; design: dose 50 mg/kg, route oral; conditions: in vivo, po; in short: as §3
[34] = system: Rattus norvegicus; test: Toxicity in Plasmodium berghei NK65 infected Sprague-Dawley rat assessed as effect on white blood cell differentials at 50 mg/kg, perorally administered every 12 hrs for 3 days; type: organism-based; design: dose 50 mg/kg, route oral; conditions: in vivo, po; in short: as §3

Adenosine receptor A1 (Homo sapiens), sequence (P30542 whole entry): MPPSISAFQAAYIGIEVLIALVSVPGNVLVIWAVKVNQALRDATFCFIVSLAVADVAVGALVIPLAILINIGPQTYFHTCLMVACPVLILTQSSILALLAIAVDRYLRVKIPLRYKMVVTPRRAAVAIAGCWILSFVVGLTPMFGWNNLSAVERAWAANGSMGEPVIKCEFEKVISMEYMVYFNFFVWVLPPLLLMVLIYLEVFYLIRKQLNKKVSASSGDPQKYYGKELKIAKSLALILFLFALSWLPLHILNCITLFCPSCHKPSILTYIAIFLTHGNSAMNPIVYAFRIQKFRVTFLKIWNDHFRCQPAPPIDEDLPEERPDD

COC(=O)N1CCC(CN(C2Cc3cc(C#N)ccc3N(Cc3cncn3C)C2)S(=O)(=O)c2ccccn2)CC1 (centres undefined)
inhibition [1]: inactive
inhibition [2]: inactive
half-life [3]: 5.8 min
AUC [4]: 3.68 µM·h
Activity [5]: Non-toxic
inhibition [6]: inactive
inhibition [7]: inactive
inhibition [8]: inactive
inhibition [9]: inactive
inhibition [10]: inactive
Activity [11]: Non-toxic
inhibition [12]: inactive
inhibition [13]: inactive
inhibition [14]: inactive
Activity [15]: inactive
inhibition [16]: inactive
EC50 [17]: 16 nM
inhibition [18]: inactive
Activity [19]: Non-toxic
inhibition [20]: inactive
bioavailability [21]: 82%
Activity [22]: Non-toxic
inhibition [23]: inactive
inhibition [24]: inactive
inhibition [25]: inactive
half-life [26]: 14 min
IC50 [27]: 0.58 nM
inhibition [28]: inactive
inhibition [29]: inactive
inhibition [30]: inactive
inhibition [31]: inactive
Activity [32]: Non-toxic
Activity [33]: Non-toxic
Activity [34]: Non-toxic
